Source: ChEMBL document CHEMBL1140204, “Discovery of boronic acids as novel and potent inhibitors of fatty acid amide hydrolase” (J Med Chem, 2008)
Calls of active or inactive are those of the source. No cut-off for these calls is given here.

Tests used:
[1] = target: T1, Monoglyceride lipase (Homo sapiens) (UniProt Q99685); assay: Inhibition of human recombinant MGL at 100 uM
T1 sequence (whole entry): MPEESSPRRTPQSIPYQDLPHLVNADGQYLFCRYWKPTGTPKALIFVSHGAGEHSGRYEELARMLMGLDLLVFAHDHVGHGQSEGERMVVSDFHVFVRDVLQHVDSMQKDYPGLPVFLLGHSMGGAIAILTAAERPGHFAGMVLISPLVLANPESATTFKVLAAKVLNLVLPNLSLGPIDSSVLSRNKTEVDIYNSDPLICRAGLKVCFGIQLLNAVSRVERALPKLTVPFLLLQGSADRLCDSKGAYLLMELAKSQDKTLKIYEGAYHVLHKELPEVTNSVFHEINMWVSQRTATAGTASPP
How it was run: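 Human recombinant MGL as enzyme source with 2-AG as substrate. Single-concentration screen at 100 µM, expressed as percent inhibition. Mean of two independent experiments, each performed in duplicate.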

[2] = target: T2, Fatty-acid amide hydrolase 1 (Rattus norvegicus, UniProt P97612); assay: Inhibition of Wistar rat brain FAAH assessed as [3H]arachidonoylethanolamide hydrolysis
T2 sequence (P97612 whole entry): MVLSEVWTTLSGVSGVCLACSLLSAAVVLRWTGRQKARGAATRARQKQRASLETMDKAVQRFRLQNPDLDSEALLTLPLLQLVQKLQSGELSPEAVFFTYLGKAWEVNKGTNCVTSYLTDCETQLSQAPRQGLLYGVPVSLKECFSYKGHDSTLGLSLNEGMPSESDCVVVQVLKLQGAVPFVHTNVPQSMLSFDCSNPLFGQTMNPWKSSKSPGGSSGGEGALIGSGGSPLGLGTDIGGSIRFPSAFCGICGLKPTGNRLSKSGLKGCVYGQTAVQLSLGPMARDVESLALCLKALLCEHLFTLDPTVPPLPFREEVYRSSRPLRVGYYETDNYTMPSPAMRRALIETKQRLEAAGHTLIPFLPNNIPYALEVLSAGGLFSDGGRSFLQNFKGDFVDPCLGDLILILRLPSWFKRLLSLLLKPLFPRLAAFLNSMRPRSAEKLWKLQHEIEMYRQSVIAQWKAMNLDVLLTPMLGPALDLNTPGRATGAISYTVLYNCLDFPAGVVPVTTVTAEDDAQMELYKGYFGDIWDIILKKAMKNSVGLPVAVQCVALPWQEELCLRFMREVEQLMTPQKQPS

Monoglyceride lipase = target: T3, Monoglyceride lipase (Homo sapiens, UniProt Q99685); assay: Inhibition of human recombinant MGL
T3 sequence (Q99685 whole entry): T1 sequence (whole entry)

[3] = target: T1, Monoglyceride lipase (Homo sapiens); assay: Inhibition of human recombinant MGL assessed as residual enzyme activity at 1 mM

Row | SMILES | inhibition [1] | IC50 [2] | IC50 (Monoglyceride lipase) | Activity [1] | Activity [3]
1 | COc1cccc(B(O)O)c1 | 7% | – | – | – | –
2 | OB(O)c1cc2ccccc2s1 | – | 150 nM | 32000 nM | – | –
3 | OB(O)c1ccccc1 [PHENYLBORONIC ACID] | – | 2600 nM | – | inactive | –
4 | OB(O)c1ccc(C(F)(F)F)cc1 | – | 36 nM | – | – | –
5 | O=[N+]([O-])c1ccc(B(O)O)cc1 | 43% | 210 nM | – | – | –
6 | OB(O)/C=C/c1ccc(-c2ccccc2)cc1 | – | 14 nM | – | – | –
7 | CCOC(=O)c1cccc(B(O)O)c1 | 34% | 120 nM | – | – | –
8 | CCCCCCCCCc1ccc(B(O)O)cc1 | – | 9.1 nM | 7900 nM | – | –
9 | OB(O)c1cccc(C(F)(F)F)c1 | – | 80 nM | 38000 nM | – | –
10 | OB(O)c1ccc(F)cc1 | 3% | 1500 nM | – | – | –
11 | OB(O)c1ccccc1-c1ccccc1 | 2% | 110000 nM | – | – | –
12 | OB(O)c1ccccc1C(F)(F)F | 20% | 68000 nM | – | – | –
13 | OB(O)c1cccc(-c2ccccc2)c1 | – | 130 nM | – | – | –
14 | OB(O)c1ccccc1F | 13% | 710 nM | – | – | –
15 | OB(O)c1ccc(F)nc1 | 2% | 10000 nM | – | – | –
16 | COc1ccc(B(O)O)cc1 | 11% | 2000 nM | – | – | –
17 | COc1ccccc1B(O)O | 11% | 13000 nM | – | – | –
18 | N#Cc1ccc(B(O)O)cc1 | 36% | 290 nM | – | – | –
19 | OB(O)c1cc2ccccc2o1 | – | 330 nM | 100000 nM | – | 8.4%
20 | N#Cc1cccc(B(O)O)c1 | 21% | 1600 nM | – | – | –
21 | OB(O)c1ccc(-c2ccccc2)cc1 [BIPHENYLBORONIC ACID] | – | 21 nM | – | – | –
